The source made the active and inactive calls. No cut-off for these calls is given here.
Legend:
[1] = target: T1, 5-hydroxytryptamine receptor 1A (Homo sapiens, UniProt P08908); test: Binding affinity towards human cloned 5-hydroxytryptamine 1A receptor using [3H]8-OH-DPAT as radioligand
T1 sequence (P08908 whole entry): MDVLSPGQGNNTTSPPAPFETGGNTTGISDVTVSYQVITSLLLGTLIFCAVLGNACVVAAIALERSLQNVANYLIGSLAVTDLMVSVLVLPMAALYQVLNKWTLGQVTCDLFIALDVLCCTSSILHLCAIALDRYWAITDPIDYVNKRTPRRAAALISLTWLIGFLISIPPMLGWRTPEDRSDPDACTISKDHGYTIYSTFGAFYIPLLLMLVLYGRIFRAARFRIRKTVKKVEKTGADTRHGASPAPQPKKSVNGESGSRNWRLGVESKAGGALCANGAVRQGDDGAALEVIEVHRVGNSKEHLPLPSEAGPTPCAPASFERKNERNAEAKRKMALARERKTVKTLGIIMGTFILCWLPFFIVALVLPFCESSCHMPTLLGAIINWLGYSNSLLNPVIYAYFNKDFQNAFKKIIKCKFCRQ

[2] = target: T2, Alpha-1A adrenergic receptor (Homo sapiens, UniProt P35348); test: Binding affinity towards human cloned alpha-1A-adrenoceptor using [3H]prazosin as radioligand
T2 sequence (P35348 whole entry): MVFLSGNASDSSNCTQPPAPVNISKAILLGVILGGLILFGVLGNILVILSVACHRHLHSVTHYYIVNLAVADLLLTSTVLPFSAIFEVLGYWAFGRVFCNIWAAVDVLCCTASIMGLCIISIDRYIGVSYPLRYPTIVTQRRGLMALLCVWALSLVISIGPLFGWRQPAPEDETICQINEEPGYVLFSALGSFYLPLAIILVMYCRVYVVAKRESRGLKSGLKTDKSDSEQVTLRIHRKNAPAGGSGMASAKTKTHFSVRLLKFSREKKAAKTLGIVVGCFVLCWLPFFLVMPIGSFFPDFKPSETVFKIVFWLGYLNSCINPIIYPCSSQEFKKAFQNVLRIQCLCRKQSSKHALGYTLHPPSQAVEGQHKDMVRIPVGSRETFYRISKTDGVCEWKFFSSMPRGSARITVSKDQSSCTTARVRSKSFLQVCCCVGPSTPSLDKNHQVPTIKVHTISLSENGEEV

[3] = target: T3, Alpha-1A adrenergic receptor (Homo sapiens) (UniProt P35348); test: Experimental binding affinity for alpha-1A-adrenergic receptor
T3 sequence (whole entry): T2 sequence (P35348 whole entry)
In short: (§1)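 Membranes (30 µg protein) from CHO cells stably transfected with each human α1 subtype. Nonspecific binding defined with 10 µM phentolamine. Filtration. IC50 from curve fit, converted to Ki by Cheng–Prusoff. Triplicates; 2–3 experiments.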

[4] = target: T4, Alpha-1B adrenergic receptor (Homo sapiens, UniProt P35368); test: Binding affinity towards human cloned alpha-1B-adrenoceptor using [3H]prazosin as radioligand
T4 sequence (P35368 whole entry): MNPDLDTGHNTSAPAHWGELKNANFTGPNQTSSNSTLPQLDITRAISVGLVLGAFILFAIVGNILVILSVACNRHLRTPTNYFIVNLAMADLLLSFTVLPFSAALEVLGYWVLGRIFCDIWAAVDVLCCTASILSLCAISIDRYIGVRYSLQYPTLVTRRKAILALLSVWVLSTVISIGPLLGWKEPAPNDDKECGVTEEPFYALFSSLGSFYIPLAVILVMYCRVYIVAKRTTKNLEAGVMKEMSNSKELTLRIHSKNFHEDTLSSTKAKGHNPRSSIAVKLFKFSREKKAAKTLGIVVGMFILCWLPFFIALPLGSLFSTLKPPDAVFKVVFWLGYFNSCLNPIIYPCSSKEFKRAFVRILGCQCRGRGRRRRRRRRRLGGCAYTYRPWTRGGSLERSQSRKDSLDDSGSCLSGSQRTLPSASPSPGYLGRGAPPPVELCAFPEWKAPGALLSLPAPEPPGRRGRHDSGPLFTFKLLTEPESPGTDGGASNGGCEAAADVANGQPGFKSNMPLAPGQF

[5] = target: T5, Alpha-1B adrenergic receptor (Homo sapiens) (UniProt P35368); test: Experimental binding affinity for alpha-1B-adrenergic receptor; in short: as §1
T5 sequence (whole entry): T4 sequence (P35368 whole entry)

[6] = target: T6, Alpha-1D adrenergic receptor (Homo sapiens, UniProt P25100); test: Binding affinity towards human cloned alpha-1D-adrenoceptor using [3H]prazosin as radioligand
T6 sequence (P25100 whole entry): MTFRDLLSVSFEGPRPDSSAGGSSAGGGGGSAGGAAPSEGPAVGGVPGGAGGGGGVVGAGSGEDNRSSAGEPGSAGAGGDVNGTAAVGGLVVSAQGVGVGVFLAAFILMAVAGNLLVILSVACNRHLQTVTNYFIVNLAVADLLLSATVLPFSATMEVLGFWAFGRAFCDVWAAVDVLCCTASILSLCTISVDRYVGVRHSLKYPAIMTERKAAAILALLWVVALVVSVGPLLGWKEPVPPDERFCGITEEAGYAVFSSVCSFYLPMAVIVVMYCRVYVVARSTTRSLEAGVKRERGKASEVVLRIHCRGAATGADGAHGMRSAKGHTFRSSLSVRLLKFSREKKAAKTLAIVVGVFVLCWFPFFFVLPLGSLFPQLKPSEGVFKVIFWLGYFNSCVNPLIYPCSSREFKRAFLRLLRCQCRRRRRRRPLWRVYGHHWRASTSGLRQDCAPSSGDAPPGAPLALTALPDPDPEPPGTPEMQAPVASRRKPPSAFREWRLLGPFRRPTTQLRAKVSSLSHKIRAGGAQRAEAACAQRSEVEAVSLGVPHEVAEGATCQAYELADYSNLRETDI

[7] = target: T7, Alpha-1D adrenergic receptor (Homo sapiens) (UniProt P25100); test: Experimental binding affinity for alpha-1D-adrenergic receptor; in short: as §1
T7 sequence (whole entry): T6 sequence (P25100 whole entry)

[8] = target: T8, 5-hydroxytryptamine receptor 1A (Homo sapiens) (UniProt P08908); test: Percent of maximum effect on binding of [35S]GTP-gamma-S, to HeLa cell membranes expressing the human 5-hydroxytryptamine 1A receptor; type: functional
T8 sequence (whole entry): T1 sequence (P08908 whole entry)
In short: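 [35S]GTPγS binding on human 5-HT1A-expressing HeLa membranes, with 30 µM GDP, compound 100 µM–0.1 nM, 20 min then 30 min at 30 °C. Stimulation given as percent increase over basal, with the maximal 5-HT response set to 100%. Emax taken from the nonlinear curve fit; 2–3 experiments.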

[9] = target: T1, 5-hydroxytryptamine receptor 1A; test: Ability to influence the binding of [35S]GTP-gamma-S, to HeLa cell membranes expressing the human 5-hydroxytryptamine 1A receptor; type: functional
In short: (§2)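 Membranes from HeLa cells stably expressing human 5-HT1A, in 20 mM HEPES, 3 mM MgSO4, 120 mM NaCl pH 7.4. Preincubated 20 min at 30 °C with 30 µM GDP and compound (100 µM to 0.1 nM), then [35S]GTPγS (150–250 pM) added for a further 30 min at 30 °C. Nonspecific binding defined with 10 µM GTPγS. Filtration, scintillation counting. pEC50 from nonlinear curve fit; 2–3 experiments.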

[10] = target: T8, 5-hydroxytryptamine receptor 1A (Homo sapiens); test: Ability to influence the binding of [35S]GTP-gamma-S, to HeLa cell membranes expressing the human 5-hydroxytryptamine 1A receptor; Not active; type: functional; in short: as §2

In the case of `CC(=O)c1c(-c2ccccc2)nn(C)c(=O)c1NCCN1CCN(c2ccccc2Cl)CC1`, the Ki [1] is reported as 11.6 nM, the Ki [2] is reported as 0.3 nM and the pK1a [3] is reported as 9.52. It also gave a Ki [4] of 0.75 nM, a pK1b [5] of 9.12 and a Ki [6] of 0.25 nM. For the same compound, the pK1d [7] was 9.6.

`COc1ccc(Cl)cc1N1CCN(CCCCNc2c(C(C)=O)c(C)nn(C)c2=O)CC1` was tested, and the Ki [1] was 1.39 nM, the Ki [2] was 2.99 nM and the pK1a [3] was 8.52. The Ki [4] was 49.1 nM, the pK1b [5] was 7.39 and the Ki [6] was 5.96 nM. It also gave a pK1d [7] of 8.3.

For `COc1ccccc1N1CCN(CCCNc2cc(-c3ccccc3)nn(C)c2=O)CC1`, the Ki [1] was 127 nM, the Ki [2] was 2.59 nM and the pK1a [3] was 8.59. For the same compound, the Ki [4] was 5.51 nM, the pK1b [5] was 8.26 and the Ki [6] was 11.8 nM. It also gave a pK1d [7] of 7.93.

With `COc1ccccc1N1CCN(c2c(C(C)=O)c(-c3ccccc3)nn(C)c2=O)CC1` the Ki [1] was > 1000 nM, the Ki [2] was 163 nM and the pK1a [3] was 6.79. The Ki [4] was 259 nM, the pK1b [5] was 6.59 and the Ki [6] was > 10000 nM. The pK1d [7] was 5.

Compound `CCC(=O)c1c(-c2ccccc2)nn(C)c(=O)c1NCCN1CCN(c2ccccc2OC)CC1` has an Effect [8] of 19%, a Ki [1] of 4.06 nM and an EC50 [9] of 2.51 nM. It also gave a Ki [2] of 0.19 nM, a pK1a [3] of 9.72 and a Ki [4] of 1.45 nM. It also gave a pK1b [5] of 8.84, a Ki [6] of 0.25 nM and a pK1d [7] of 9.6.

For `COc1ccc(Cl)cc1N1CCN(CCCNc2c(C(C)=O)c(-c3ccccc3)nn(C)c2=O)CC1`, the Ki [1] was 1000 nM, the Ki [2] was 0.44 nM and the pK1a [3] was 8.64. For the same compound, the Ki [4] was 1.44 nM, the pK1b [5] was 8.85 and the Ki [6] was 3.92 nM. The pK1d [7] was 8.41.

For `COc1ccccc1N1CCN(CCNc2c(C(C)=O)c(C)nn(C)c2=O)CC1`, the Ki [1] was 13 nM, the Ki [2] was 2.29 nM and the pK1a [3] was 8.64. The Ki [4] was 49.8 nM, the pK1b [5] was 7.3 and the Ki [6] was 3.2 nM. It also gave a pK1d [7] of 8.5.

`COc1ccccc1N1CCN(CCNc2cc(C)nn(C)c2=O)CC1` gave a Ki [1] of 32.1 nM, a Ki [2] of 18.6 nM and a pK1a [3] of 7.73. The Ki [4] was 33.1 nM, the pK1b [5] was 7.48 and the Ki [6] was 17.7 nM. The pK1d [7] was 7.75.

`COc1ccc(Cl)cc1N1CCN(CCNc2c(C(C)=O)c(-c3ccccc3)nn(C)c2=O)CC1` showed a Ki [1] of 76.2 nM, a Ki [2] of 0.28 nM and a pK1a [3] of 9.55. For the same compound, the Ki [4] was 3.95 nM, the pK1b [5] was 8.4 and the Ki [6] was 0.41 nM. It also gave a pK1d [7] of 9.39.

`COc1ccccc1N1CCN(CCNc2c(C(C)=O)c(-c3ccccc3)nn(C)c2=O)CC1` was tested, and the Ki [1] was 2.47 nM, the NA [10] was “inactive” and the Ki [2] was 0.63 nM. For the same compound, the pK1a [3] was 9.46, the Ki [4] was 3.29 nM and the pK1b [5] was 8.48. For the same compound, the Ki [6] was 0.13 nM and the pK1d [7] was 9.89.

`CCCN(CCC)C1CCc2cccc(O)c2C1` (centres undefined) [8-OH-DPAT] gave an Effect [8] of 100% and a Ki [4] of 5980 nM.

For `CC(=O)c1c(-c2ccccc2)nn(C)c(=O)c1NCCN1CCN(c2ccccc2F)CC1`, the Ki [1] was 24.1 nM, the Ki [2] was 0.32 nM and the pK1a [3] was 9.49. For the same compound, the Ki [4] was 3.77 nM, the pK1b [5] was 8.42 and the Ki [6] was 0.49 nM. For the same compound, the pK1d [7] was 9.31.

`COc1ccccc1N1CCN(CCNc2c(C(=O)C(C)C)c(-c3ccccc3)nn(C)c2=O)CC1` was tested, and the Ki [1] was 10.2 nM, the NA [10] was “inactive” and the Ki [2] was 0.18 nM. For the same compound, the pK1a [3] was 9.74, the Ki [4] was 0.64 nM and the pK1b [5] was 9.19. It also gave a Ki [6] of 0.43 nM and a pK1d [7] of 9.37.

Work on `COc1ccc(Cl)cc1N1CCN(CCCNc2c(C(C)=O)c(C)nn(C)c2=O)CC1` yielded a Ki [1] of 11.2 nM, a Ki [2] of 0.53 nM and a pK1a [3] of 9.29. For the same compound, the Ki [4] was 8.04 nM, the pK1b [5] was 8.1 and the Ki [6] was 5.34 nM. The pK1d [7] was 8.27.

Work on `COc1ccccc1N1CCN(CCCNc2c(C(C)=O)c(-c3ccccc3)nn(C)c2=O)CC1` yielded a Ki [1] of 134 nM, a Ki [2] of 1.51 nM and a pK1a [3] of 8.82. For the same compound, the Ki [4] was 20.3 nM, the pK1b [5] was 7.69 and the Ki [6] was 4.32 nM. For the same compound, the pK1d [7] was 8.37.

In the case of `COc1ccccc1N1CCN(CCCNc2c(C(C)=O)c(C)nn(C)c2=O)CC1`, the Effect [8] is reported as 17%, the Ki [1] is reported as 1.48 nM and the EC50 [9] is reported as 1.58 nM. The Ki [2] was 0.89 nM, the pK1a [3] was 9.09 and the Ki [4] was 53.4 nM. For the same compound, the pK1b [5] was 7.27, the Ki [6] was 34.5 nM and the pK1d [7] was 7.46.

Compound `COc1ccccc1N1CCN(CCNc2cc(-c3ccccc3)nn(C)c2=O)CC1` has a Ki [1] of 14 nM, a Ki [2] of 0.22 nM and a pK1a [3] of 9.66. The Ki [4] was 2.01 nM, the pK1b [5] was 8.7 and the Ki [6] was 11.8 nM. For the same compound, the pK1d [7] was 7.93.

`COc1ccc(Cl)cc1N1CCN(CCNc2cc(-c3ccccc3)nn(C)c2=O)CC1` showed a Ki [1] of 322 nM, a Ki [2] of 1 nM and a pK1a [3] of 9. For the same compound, the Ki [4] was 1.76 nM, the pK1b [5] was 8.75 and the Ki [6] was 1.07 nM. For the same compound, the pK1d [7] was 8.97.

With `COc1ccc(Cl)cc1N1CCN(CCCNc2cc(-c3ccccc3)nn(C)c2=O)CC1` the Ki [1] was > 1000 nM, the Ki [2] was 2 nM and the pK1a [3] was 8.7. The Ki [4] was 2.01 nM, the pK1b [5] was 8.7 and the Ki [6] was 2.92 nM. The pK1d [7] was 8.53.
